OX1R antag-1: human HCRTR1 antagonism; 330,000 compounds, 0.43% hits; AID 434989; inhibition, % at 5 µM; CHO/OX1R cells, Fluo-8 calcium fluorescence, orexin A;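 active = inhibition above its plate's threshold, mean inhibition of all tested compounds on the plate plus 3 SD, cut at about 37% in these data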;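 note: 0% = orexin A challenge wells and 100% = SB-334867-A antagonist wells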
Target sequence (O43613 whole entry, looked up): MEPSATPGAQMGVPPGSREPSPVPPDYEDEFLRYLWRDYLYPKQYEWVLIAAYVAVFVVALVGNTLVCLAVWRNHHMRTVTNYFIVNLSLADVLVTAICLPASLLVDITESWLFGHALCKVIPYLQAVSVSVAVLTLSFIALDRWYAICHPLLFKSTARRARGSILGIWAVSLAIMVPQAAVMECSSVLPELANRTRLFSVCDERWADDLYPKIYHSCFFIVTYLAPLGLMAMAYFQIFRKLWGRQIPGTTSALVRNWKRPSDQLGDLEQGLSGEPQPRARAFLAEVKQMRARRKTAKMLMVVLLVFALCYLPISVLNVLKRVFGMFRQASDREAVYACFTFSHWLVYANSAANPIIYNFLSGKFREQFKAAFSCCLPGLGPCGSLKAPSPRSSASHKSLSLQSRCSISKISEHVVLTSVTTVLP
M1 PAM parental: M1 PAM counterscreen hit in parental CHO-K1 cells; activation, % at 3 µM; 360,000 compounds, 0.02% hits; ATP EC20, Fluo-8 calcium fluorescence; 0% at ATP EC20, 100% at ATP max;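 active = activation above the run cutoff, the mean activation of all test compounds plus 3 SD, cut at about 40% in these data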;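 note: peak over basal fluorescence ratio in a 140 s read after ATP addition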
CHO parental Ca: counter-screen: ATP calcium response change in parental CHO cells. parental CHO-K1, ATP-induced calcium, Fluo-8 fluorescence. inhibition, % at 5.6 µM. 330,000 compounds, 0.63% hits. AID 463079;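 active = inhibition above that plate's mean sample inhibition plus 3 SD, cut at about 26% in these data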;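 note: 0% = ATP-challenged DMSO wells and 100% = DMSO wells without ATP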
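Assay system – parental CHO cells · Reagent – ATP stimulus · Detection – intracellular calcium via Fluo-8 no-wash fluorescent dye · Evaluation – percent inhibition of ATP-evoked calcium rise, normalized to controls · Controls – ATP wells versus no-ATP DMSO wells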
OX1R antag-2: OX1R (human) antagonism; O43613; OX1R-expressing cells, FRET antagonist read-out; inhibition, % at 6.6 µM; 330,000 compounds, 1.8% hits; in the data active = inhibition mostly above about 38%, no sharp cut-off; inactive = mostly below about 40%;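 note: 0% = agonist challenge alone and 100% = reference antagonist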
CHO-K1 Ca antag: nonselective inhibitor or artifact in parental CHO-K1 cells; ATP-induced calcium, Fluo-8 fluorescence; inhibition, % at 3 µM; 360,000 compounds, 0.6% hits;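 active = inhibition above a per-plate cutoff, the plate's mean sample inhibition plus 3 SD, cut at about 24% in these data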;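 note: 0% = DMSO plus EC80 ATP and 100% = DMSO alone without ATP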
M1 ag parental: counter-screen for M1 agonists: effect in parental CHO-K1 cells | Fluo-8 calcium fluorescence; scaled to maximal ATP response, vehicle zero | activation, % at 3 µM | 360,000 compounds, 0.48% hits; in the data active = activation above about 15%;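 note: untransfected CHO-K1 host cells lacking M1 receptor as counterscreen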
OX1R HTRF confirm: OX1R (human) antagonism, HTRF confirmed; shares compounds with OX1R antag-2; OX1R-expressing cells, HTRF antagonist assay; inhibition, % at 6.6 µM; 1,800 compounds, 49% hits; in the data active = inhibition above about 55%;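 note: CHO cells expressing OX1R stimulated with orexin A at about EC80; 0% = agonist challenge alone and 100% = reference antagonist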
CHO-K1 HTRF: counter-screen for OX1R antagonists: effect in parental CHO-K1 cells | HTRF counterscreen | shares compounds with OX1R antag-2 | 1,800 compounds, 48% hits | inhibition, % at 6.6 µM | AID 493232; in the data active = inhibition above about 17%;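 note: 0% = agonist challenge with vehicle and 100% = vehicle alone without agonist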
* = called active by the depositor; . = no result shown. This is a sample that favours compounds with a hit; in the whole collection about 2.9% have one here.

SMILES	OX1R antag-1	M1 PAM parental	CHO parental Ca	OX1R antag-2	CHO-K1 Ca antag	M1 ag parental	OX1R HTRF confirm	CHO-K1 HTRF
COc1ccc(CNC(=O)COC(=O)[C@@H]2CCCN2C(=O)c2cccs2)cc1	-29.5	3.8	-14.0	1.7	-6.4	0.3	.	.
CC1(c2ccc3ccccc3c2)CCC(=O)O1 (stereo not drawn)	.	8.8	.	.	-2.5	-0.1	.	.
CC(=O)NC(c1ccccc1)c1nc(-c2cccc(CO)c2)cs1 (stereo not drawn)	.	1.8	.	.	3.0	-0.2	.	.
O=C(O)c1cccc2c1C(=O)c1ccccc1-2	-0.9	-16.8	-6.7	11.0	13.2	0.5	.	.
CCOC(=O)c1cc2c(=O)n3ccccc3nc2n(CCOC)c1=NC(=O)c1ccncc1	-17.1	2.4	-11.6	79.9*	5.9	1.3	57.6*	52.3*
Cc1nnc(Sc2cc(NCCCO)c([N+](=O)[O-])c3nonc23)s1	.	16.3	.	.	-9.4	0.2	.	.
NC(=O)CSc1ncc(-c2ccc([N+](=O)[O-])cc2)[nH]1	-8.5	-0.6	-1.7	80.5*	-10.3	-0.1	39.7	33.5*
Cc1ccc(-n2c(-c3ccccc3)cc(/C=N/NC(=O)CC#N)c2-c2ccccc2)cc1	-20.9	.	2.6	10.2	.	.	.	.
CN(CCO)C1=NS(=O)(=O)c2cc([N+](=O)[O-])ccc21	-9.5	15.5	-8.6	95.1*	2.5	-0.2	66.3*	93.9*
O=C1C(N2CCOCC2)=C(n2nnc3ccccc32)C(=O)c2ccccc21	-22.5	-2.0	-10.2	188.8*	0.4	0.4	52.4	75.1*
COc1cccc(/C=N/NC(=O)c2c(-c3ccccc3)noc2C)c1O	3.7	12.0	-12.8	98.5*	-12.4	5.7	34.0	9.7
O=C(NC1CCCCC1)C1CC(=O)N(c2cccc([N+](=O)[O-])c2)C1 (stereo not drawn)	0.6	5.1	9.6	87.6*	1.6	2.6	34.9	7.0
O=C(CN1CCOCC1)Nc1cc([N+](=O)[O-])ccc1Cl	-5.2	0.6	-3.9	78.8*	-2.5	0.6	31.4	35.4*
Cc1ccc([C@@H]2C[C@H]3[C@@H](CN2S(=O)(=O)c2ccc(C)cc2)C(=O)C[C@@H](c2ccc(C)cc2)N3S(=O)(=O)c2ccc(Cl)cc2)cc1	.	23.5	.	.	-18.9	0.8	.	.
Cc1nc2c(C(=O)Nc3ccc(N4CCCC(O)C4)cc3)snc2c(=O)[nH]1 (stereo not drawn)	2.9	-17.3	-1.8	94.8*	8.3	0.1	38.5	58.7*
COc1ccc(C(=O)NC(=S)Nc2ccc(S(=O)(=O)Nc3cc(OC)ncn3)cc2)cc1	-2.5	25.7	8.5	4.2	-19.4	-0.1	.	.
O=C(N/N=C/c1cccc(O)c1)c1cc(-c2ccccc2)nc2ccccc12	-7.6	7.0	-19.9	1.2	8.9	13.7	.	.
CCc1cc2c(=O)[nH]c(Cc3ccc(Cl)cc3)nc2s1	-24.0	20.6	-8.0	-1.3	-8.1	0.5	.	.
CCCCC[n+]1cccc2c3ccccc3ccc21	-21.7	9.9	-2.8	45.7	-2.1	0.4	.	.
Cc1cc(N(C)C)ccc1N=Nc1ccc2ncccc2c1	-3.1	7.1	-32.4	83.0*	-10.9	0.6	74.6*	10.0
O=C(NCCCN1CCOCC1)c1sc2cc([N+](=O)[O-])ccc2c1Cl	-11.3	12.3	-9.0	93.2*	-4.3	2.0	39.4	56.3*
CCCSc1cc(NCCOC(C)=O)c([N+](=O)[O-])c2nonc12	-6.8	-13.1	-11.1	81.5*	11.4	-0.2	39.4	60.9*
Cc1c(NC(=O)CN2C(=O)C(=O)c3ccccc32)c(=O)n(-c2ccccc2)n1C	-15.6	22.5	-12.5	80.3*	-17.3	1.1	53.3	50.9*
CC1CC(C)CN(C(=O)COC(=O)c2ccc([N+](=O)[O-])o2)C1 (stereo not drawn)	-3.6	-4.9	2.9	24.9	12.4	0.0	.	.
O=C1CSC(=S)N1/N=C/c1ccc(O)c(O)c1O	-1.8	9.4	-2.7	84.3*	-4.4	1.4	16.4	-4.0
SMILES	OX1R antag-1	M1 PAM parental	CHO parental Ca	OX1R antag-2	CHO-K1 Ca antag	M1 ag parental	OX1R HTRF confirm	CHO-K1 HTRF
CC1=Nc2ccccc2/C1=C\c1nc(-c2ccccc2)oc1O	19.5	0.7	13.5	26.3	-3.6	2.1	.	.
CCOC(=O)c1cc2c(=O)n3ccccc3nc2n(CCCOC)c1=NC(=O)C(C)(C)C	-40.7	4.7	-20.5	84.1*	-11.6	0.2	20.9	26.9*
O=[N+]([O-])c1ccc(-[n+]2nc(-c3ccccc3)nn2-c2ccccc2)cc1	-1.5	-9.2	-3.1	81.1*	-5.3	-0.2	52.6	78.8*
O=[N+]([O-])c1ccc(-[n+]2ccc3ccccc3c2)c([N+](=O)[O-])c1	-4.7	-16.2	-3.1	77.5*	5.5	1.0	46.6	59.6*
CN(CC(=O)Nc1ccc(F)cc1)C(=O)c1ccc2ccccc2n1	.	-6.5	.	.	2.4	0.3	.	.
CCOC(=O)c1cc2c(=O)n3ccccc3nc2n(CC(C)C)c1=NC(=O)c1ccco1	-31.7	17.8	-5.1	116.7*	-5.6	1.5	53.8	39.8*
CCS(=O)(=O)c1ccc(Sc2nncn2C)c([N+](=O)[O-])c1	-1.0	1.0	-2.2	96.4*	1.0	0.3	32.3	50.9*
CCC[n+]1c2ccccc2cc2ccccc21	-9.1	-5.1	-16.6	83.6*	-11.8	0.4	47.7	54.1*
CCN1C(=O)c2ccc(C(=O)Nc3nccs3)cc2C1=O	-13.0	2.3	-23.1	89.6*	16.9	0.3	28.8	29.1*
O=C(CN1CCN(S(=O)(=O)c2ccccc2C(F)(F)F)CC1)NCc1cccs1	-6.1	-8.9	-14.0	7.3	12.6	0.2	.	.
CCO/C(C)=N/n1c2nc3ccccc3nc2c2c(=O)n(C3CCCC3)c(C)nc21	-34.4	15.6	-11.2	99.5*	-8.9	0.4	19.7	36.5*
Cn1nc(C(=O)NNC(=O)Cc2ccc(S(=O)(=O)N3CCOCC3)s2)c2ccccc2c1=O	.	12.8	.	.	-23.4	0.5	.	.
Cc1onc(-c2ccc(Cl)cc2Cl)c1-c1csc(COc2ccccc2)n1	-7.1	-17.2	-20.3	11.5	9.7	-0.3	.	.
CN(C1CCS(=O)(=O)C1)S(=O)(=O)c1cccc2nsnc12 (stereo not drawn)	-18.2	17.7	-11.6	90.4*	-14.9	4.0	49.0	41.2*
Cc1cccc2c3nc4ccccc4nc3n(C)c12	24.1	-6.6	-11.7	81.4*	3.8	0.1	92.0*	14.7
CCc1ccc(NC(=O)CSc2nc3cc(C(=O)OC)ccc3c(=O)n2Cc2ccco2)cc1	-12.7	-0.9	-3.1	5.5	10.1	0.3	.	.
COc1ccccc1N(CC(O)COc1ccc(C)cc1)S(=O)(=O)c1ccccc1 (stereo not drawn)	15.8	24.3	-15.3	78.3*	-3.2	2.0	90.7*	-0.9
